Assay: Toxicity liver stage against HepG2, at 10uM
Assay type: cell-based
Parameters: test concentration 10 uM, cell line HepG2-A16-CD81EGFP
Conditions: human, HepG2-A16-CD81EGFP cells; read-out: INHIBITION
Procedure, shortened: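 Uninfected HepG2-A16-CD81EGFP cells, 3 × 10^3 per well, 1536-well, plated on prespotted compound at 10 μM final, parasite-free screening media added to match infected plates; puromycin 10 μM positive, DMSO 0.5% negative; run in parallel with 48 h PbLuc assay at 37 °C, 5% CO2; viability by CellTiter-Glo luminescence, normalized to controls.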

SMILES	cytotoxicity at 10 µM [%]
CC(C)(O)c1cc(CC2(NCc3ccccc3Cl)COC2)no1	2.63
CCCC(O)CN1CCC(=O)N(CCOC)Cc2ccccc21 (stereo not given)	3.23
COC(=O)CCn1ccc(=O)c2cc(F)ccc21	0.409
CN1CCN(C(=O)c2cc3occc3n2Cc2ccccc2F)CC1	1.14
Cc1cnc2n(c1=O)C(CC(=O)NCc1ccccc1Cl)CS2 (stereo not given)	-7.86
COc1ccc(C(=O)NCC(c2cccn2C)N2CCN(C)CC2)cc1 (stereo not given)	8.19
O=S(=O)(NCCNc1cc(-n2cccc2)ncn1)c1cccs1	-0.582
O=C(O)c1ncccc1N1CCCCC1	4.19
CC(C)N(C)[C@@H]1CCN(Cc2ccco2)[C@H]1Cc1ccccc1	-7.92
Cc1occc1C(=O)N1C[C@@H]2CN(S(C)(=O)=O)CCO[C@@H]2C1	-2.63
CC(C)CCN1C2(CCN(C(=O)C3(C)CC3)C2)c2ccccc2S1(=O)=O (stereo not given)	-7.42
COCCNC(=O)c1cc2c(s1)CCN2S(C)(=O)=O	-5.05
Cc1c(C)n(CC(O)CN2CCC(O)CC2)c2c(Cl)cccc12 (stereo not given)	-13.9
O=C(NCC1CC1)C1=NOC2(CCN(Cc3ccc4c(c3)OCO4)C2)C1 (stereo not given)	-12.1
CN1C(=O)C(c2cccnc2)CC12CCN(C(=O)c1cccn1C)CC2 (stereo not given)	-16.4
Cc1noc([C@@H]2C[C@H]3OCC[C@H]3N(S(C)(=O)=O)C2)n1	-9.67
CC(C)CNC(=O)c1nn(C)c(NC(=O)Cc2ccccc2)c1F	-3.22
CCn1cc(NC(=O)C(C)n2ncc(Cl)c2C)c(C(=O)OC)n1 (stereo not given)	7.19
Cc1cc(O)n(-c2ccc3nnc(C)n3n2)n1	9.24
CC(=O)Nc1ncc(S(=O)(=O)Nc2ccc(F)cc2F)s1	11.1
O=C(NCc1ccccc1)c1nnc2ccc(N3CCOCC3)cc2n1	11.2
CNC(=O)CCc1cc(C2CCCN2S(C)(=O)=O)nc(C)n1 (stereo not given)	-0.0612

SMILES	cytotoxicity at 10 µM [%]
CC(=O)N[C@H]1CCO[C@@H](c2cccc(NC(=O)c3cccc(F)c3)c2)C1	8.75
Cc1ccccc1S(=O)(=O)N[C@@H]1CC[C@@H](N2CCNC(=O)C2)[C@@H]1O	4.29
CNC(=O)c1cn[nH]c1C1CCN(Cc2cccc(C)c2OC)C1 (stereo not given)	-23.6
Cc1ccnc(C2(C)CCCN2C(=O)c2cnccn2)n1 (stereo not given)	-34
Cc1cc(C2CCCCCN2Cc2cn(C)nc2C)no1 (stereo not given)	-20.4
Nc1cc(-c2cccs2)nn(CC(=O)NCC2CCCCC2)c1=O	-3.09
Fc1ccc(CN2CCCC(c3nccnc3-n3ccnc3)C2)cc1 (stereo not given)	-20.4
Cn1cccc1CN1CCc2c(nc(-c3ccccn3)[nH]c2=O)C1	-10
CN(Cc1nnc(C2CC2)o1)Cc1ccccc1-c1ccccc1	4.59
Cc1ccc(S(=O)(=O)N[C@H](CO)C(C)C)cc1N(C)C	-5.53
NC(=O)CNC(c1ccccc1)c1ccccc1	-10.5
Cc1cc(NC(=O)CNC2CCc3ncnn3C2)on1 (stereo not given)	6.47
CNC(=O)N1CCOC(C)(c2cnn(C)c2)C1 (stereo not given)	-0.717
Cc1nnc(N2CCc3cnc(C(C)C)nc3C2)c(C#N)c1C	-143
CCCNC(=O)CCC(=O)Nc1cc2sc(C)nc2cc1OC	4.55
CCC(C)N(C)C(=O)Nc1ccc(N2CCSCC2)cc1C (stereo not given)	-12.5
Cc1sc(-c2ccco2)nc1C(=O)N(CC1CCOC1)C1CC1 (stereo not given)	0.714
Cc1nc(-c2ccco2)ccc1C(=O)NCCC(=O)N1CCCCC1	-1.33
COc1ccc(OC)c(CCC(=O)Nc2cc(C)n[nH]2)c1	7.3
O=C(NCCCN1CCC(OC2CCCCC2)CC1)C1CCCC1	2.24
Cc1ccc(CN2CCOC(C)(c3cnn(C)c3)C2)cc1 (stereo not given)	-4.16
N#Cc1ccc(SCCOCCO)c(Cl)c1	2.68

SMILES	cytotoxicity at 10 µM [%]
CCOc1ccnc(N2CCN(CCOC)CC2)n1	4.49
CN1CCN(CC(NCc2cccc(O)c2)c2ccccc2)CC1 (stereo not given)	-3.89
Cc1cc(C)n(-c2cncc(NCCC(=O)NC(C)C)n2)n1	1.06
O=C(C1SCCc2sccc21)N1CC(O)C1 (stereo not given)	9.22
c1nc(N2CCCCC2Cn2cncn2)c2sccc2n1 (stereo not given)	9.43
Cc1cc(NS(=O)(=O)c2cccs2)ccc1-n1cccc1C(=O)O	-2.68
COCCn1nc(C(=O)N(C)Cc2cccnc2)ccc1=O	-144
CCCN(C)C(=O)c1cc(Br)cc(S(=O)(=O)N2CCOCC2)c1F	6.83
CC(C)OC(=O)CCNC(=O)Nc1cccc2ncccc12	1.03
Cc1cc(N)nc(SC2CCN(c3ccccc3)C2=O)n1 (stereo not given)	-0.572
Cc1ccc2c(c1)CCCN2C(=O)c1cncc(Br)c1	-8.79
N#Cc1c(Cl)nsc1N1CCN(CC2CCCCC2)CC1	-8.67
CC1CN(C)CCN1C(=O)Nc1nc(-c2ccc[nH]2)cs1 (stereo not given)	-1.94
CCC(O)CN1CCN(C(=O)Cc2c(C)nc(C)[nH]c2=O)CC1 (stereo not given)	-19.3
O=C(Cn1cc(-n2cccc2)cn1)NCC(F)(F)F	16
COc1ccc(-c2nc(C3(NC(=O)OC(C)(C)C)CCC3)no2)cn1	12.5
CCC(O)CN1CCN(C(=O)c2ccnc(N(C)C)c2)CC1 (stereo not given)	-7.87
CC(=O)N1CC[C@@H]2O[C@@H](COCc3csc(C)n3)CC[C@@H]21	-71.7
Cc1noc([C@H]2C[C@H]3OCC[C@H]3N(Cc3ccncc3)C2)n1	-74.7
CNC(=O)[C@@]12CCO[C@@H]1CCN(S(=O)(=O)c1ccccc1C)C2	-72.8
CC(=O)N1CCC2(CCN(C(=O)c3ccc(F)c(C(F)(F)F)c3)CC2)C1	-80.4
c1cnc(OCc2nnc3n2CCN(CC2CCOCC2)C3)nc1	4.95

SMILES	cytotoxicity at 10 µM [%]
Cc1ccc(N2CCC3(CCN(C(=O)c4ccsc4)CC3)C2)nn1	4
CNC(=O)CC1CC2(CCN(S(C)(=O)=O)CC2)c2ccccc21 (stereo not given)	5.75
CCn1ccnc1C1CCN(C(=O)C(O)c2ccc(Cl)cc2)CC1 (stereo not given)	-0.65
CNCC(=O)N1CCCC1c1nc(C(C)C)no1 (stereo not given)	0.983
Cn1nccc1C(=O)N1CCCC1c1ccc(C(=O)N2CCOCC2)s1 (stereo not given)	-145
CCCN1CCC(CC(=O)N(C)C(C)c2cncs2)CC1 (stereo not given)	2.62
CC(C)CN1CC2(CCN(C(=O)C(O)c3ccccc3Cl)CC2)CC1=O (stereo not given)	6.89
COc1ccc(-c2cc(C3CCOC3)c(C#N)c(N)n2)cn1 (stereo not given)	10.2
Cc1c(CNCCCOc2cccnc2)c2ccccc2n1CC(N)=O	-145
O=c1[nH]c2cc3c(cc2cc1CN1CCCC1c1ccccn1)OCO3 (stereo not given)	-4.5
CCOCC(=O)N1Cc2cnc(-c3ccccc3)nc2C1	-1.08
CN(CCC1CCCCO1)c1nncc(-c2ccccc2)n1 (stereo not given)	1.37
Cc1nc(CN2CCN(C(=O)C(c3ccccc3C)N(C)C)CC2)no1 (stereo not given)	1.06
CCn1ncc(C(=O)N2CCCN(CCCc3ccccc3)CC2)c1C	-2.62
O=C1OCCN1CCNC(=O)C1(N2CCCCC2)Cc2ccccc2C1	-6.77
CCCc1cc(C(=O)N2C[C@H]3CC=C(C)C[C@H]3C2)ccn1	0.782
Cc1nccnc1-n1c(COCC(=O)O)nc2c(C)cccc21	-6.29
CCCN1CCN(Cc2cc3cc(OCC)ccc3[nH]c2=O)CC1	-9.91
CCOCCn1c(=O)n(CCC=C(C)C)c2cc(C(=O)O)cnc21	-2.85
CC(C)N1CCCC2(CCN(C(=O)CCCn3ccnc3)C2)C1=O (stereo not given)	-6.43
Cc1[nH]c(=O)[nH]c(=O)c1CN1CCCC(CCc2c(F)cccc2F)C1 (stereo not given)	-7.32
CNC(=O)c1cccc(CNC(=O)C2CC(=O)N(CCN(C)C)C2)c1 (stereo not given)	1.01

SMILES	cytotoxicity at 10 µM [%]
COc1ccc2c(c1)CCN(CCC(=O)NC1CCCCC1)CC2	-11.4
CN(C)c1nc2c(c(=O)[nH]1)CCN(C(=O)c1cccc3nccnc13)C2	-10.7
CNc1cncc(C2CCCN2C(=O)c2ccc3oc(C)cc3c2)n1 (stereo not given)	4.52
O=C(Nc1ccc(CCN2CCOCC2)cc1)C1CC1	-10.9
CC(C)c1nnc2n1CCN(C(=O)c1cc(Cl)c[nH]1)C2	-11.4
Cc1ccc(C(=O)N2CCCN(Cc3cccs3)CC2)n1C	-0.926
CN(Cc1ccsc1)C(=O)c1ccc2c(c1)NC(=O)CO2	-12.8
Cc1noc(C(C)C)c1C(=O)NCC(c1ccsc1)N(C)C (stereo not given)	-5.18
CCS(=O)(=O)N(C)CC(=O)Nc1ccc(Br)cn1	-0.0481
Cc1cc(NC(=O)CN2CCCC2c2noc(C(C)C)n2)n(C)n1 (stereo not given)	4.64
O=C(c1cc(F)ccc1F)C1CCN(C(=O)c2ccccn2)CC1	2.6
CN(C)c1ncc(-c2ccc(C(N)=O)cc2)c(C2CCNC2)n1 (stereo not given)	-0.892
Cc1nc(CN2CCc3ncnc(-c4ccccc4)c3CC2)cs1	-81.1
CN(C)CCN1CCOCC12CCN(C(=O)C1CC1)CC2	-7.45
Cc1ccc(N2CCC3(CC2)COCCN(c2nccs2)C3)nn1	-107
CC(=O)N1CC(=O)N(c2ccccc2)CC12CCN(Cc1cccs1)C2 (stereo not given)	-11.1
CCO[C@H]1CN(CC2CC2)[C@@H]2CCCO[C@H]12	-105
CN(C)C[C@]12COC[C@H]1CN(C(=O)CCc1ccccc1)C2	-1.89
O=C(NC[C@]12COC[C@H]1CN(Cc1ccncc1)C2)c1ccno1	-72.1
c1ccc(-c2ccc3nc(C4CCN(CC5CC5)CC4)nn3c2)cc1	-7.32
Cc1cc(CN2CC[C@H]3OCC[C@@]3(C(=O)NC(C)C)C2)no1	5.86
CN(C)CCNC(=O)[C@H]1C[C@H]2CN(C(=O)NC3CCCC3)C[C@@H]1O2	-4.2

Reference: ChEMBL document CHEMBL4513216, “Probing the Open Global Health Chemical Diversity Library for Multistage-Active Starting Points for Next-Generation Antimalarials” (ACS Infect Dis, 2020)
